Test results: PubChem BioAssay
Results filed as inconclusive are left out. Active and inactive are the calls of the source.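 The calls were made as follows, unless noted: active = RAM network inhibition above 8.4% in each of two replicates, 3 SD over the compound average; inconclusive = above 8.4% inhibition in only one replicate; inactive = 8.4% inhibition or less in each replicate.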

Experiments:
[1] = S. cerevisiae growth inhibition in permissive medium (OD615), pilot counter-assay for S. cerevisiae lifespan shortening project, permissive growth control (AID 705;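 active = growth inhibition above 25% in both replicates, a cutoff set 3 SD above the mean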); settings: OD615, 24 h, at 10 µM, stronger effect = higher value
Procedure, shortened: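 Material: engineered DeaD yeast; Compound: one dose 10 µM, DMSO 0.25% final; Detection: absorbance (optical density) at 615 nm; Buffer or medium: permissive raffinose/galactose medium; Timing: 24 h exposure, 30 °C.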

[2] = S. cerevisiae growth inhibition in restrictive medium, OD615, pilot screen, restrictive growth control, yeast lifespan reduction project (AID 706;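 active = growth inhibition above a set limit, 3 SD over mean compound inhibition, in both replicates, cut at about 43% in these data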;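 also: modified DeaD lifespan yeast strain shifted to restrictive glucose medium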); settings: OD615, 48 h, at 10 µM, stronger effect = higher value
Procedure, shortened: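 Buffer or medium: restrictive glucose medium (CSMM-D); test system: modified S. cerevisiae; doses: single dose of 10 µM compound final, 0.25% DMSO; schedule: 48 h compound exposure at 30 °C; detection: absorbance (optical density) measured at 615 nm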

[3] = doxorubicin toxicity protection in MRP-1 cells – H69AR cells, CellTiter-Glo, duplicate, MRP-1 activator project, pilot screen (AID 807;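 active = viability increase at or above a cutoff of the median across tested compounds plus 3 SD, cut at about 8.5% in these data, passing the limit was not always enough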;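 also: compound pretreatment 18-22 h then 72 h combined with doxorubicin; 0% = doxorubicin alone and 100% = vehicle without doxorubicin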); settings: H69AR viability with doxorubicin, CellTiter-Glo luminescence; at 10 µM; stronger effect = higher value
[4] = viability of HCT116 without oncogenic beta-catenin – human colon tumor cells, pilot screen (AID 823;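 active = cell viability at or below a set limit in both duplicate runs, the limit being the all-compound median minus 4 SD, cut at about 23% in these data, passing the limit was not always enough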;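 also: 0% = wells killed by 20 µM Hyamine and 100% = untreated DMSO cell wells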); settings: HCT116 beta-catenin knockout viability, CellTiter-Glo, 60 h; at 10 µM; stronger effect = lower value
[5] = viability of PTEN-null HCT116 cells – cell-based, HCT116 clonal line, CellTiter-Glo, pilot screen (AID 824;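 active = viability at or below 27.92% in each of two runs, the all-compound median minus 4 SD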;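 also: 0% = 20 µM Hyamine control and 100% = vehicle cell control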); settings: HCT116 PTEN-deleted viability, 60 h, at 10 µM, stronger effect = lower value
[6] = RAM pathway blockade in budding yeast – dse1pr::URA3 reporter, 5-FOA selection, pilot screen (AID 869;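 active = inhibition over a set limit, the all-compound mean plus 3 SD, in both replicate runs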;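 also: 0% = DMSO wells with no growth and 100% = 10 µM 1-NA-PP1 with full growth; RAM network block rescues cells from 5-FOA so hits raise OD615 growth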); settings: S. cerevisiae dse1pr::URA3 5-FOA growth, OD615, 2 d; at 10 µM; stronger effect = higher value; strain carries analog-sensitive mutant Cbk1 kinase
[7] = RAM signaling pathway blockade in yeast – S. cerevisiae, Pdr1DBD-CYC8 efflux-inhibited sensitized strain, primary screen (AID 1298);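 also: 0% = DMSO untreated cells without growth and 100% = 10 µM 1-NA-PP1 full growth; higher means more yeast growth rescued from 5-FOA killing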; settings: S. cerevisiae cbk1-as DSE1-URA3 strain, 5-FOA growth OD615, 2 d; at 50 µM; stronger effect = higher value

CC(=O)N(CCCc1ccc(C(C)(C)C)cc1)CCCN(C)C
inactive: growth inhibition [1] -2.64% | growth inhibition [2] -12.6% | viability increase [3] -5.16% | viability [4] 70.6% | viability [5] 76.2% | inhibition [6] 0.59% | RAM network inhibition [7] 1.48%

Cc1ncc(CO)c2cc(S(=O)(=O)c3ccc(F)cc3)c(=O)oc12
inactive: growth inhibition [1] -11.8% | growth inhibition [2] -4.46% | viability increase [3] -0.48% | viability [4] 104% | viability [5] 96.7% | inhibition [6] 0.14% | RAM network inhibition [7] 1.42%

O=C(CCS(=O)(=O)c1cccc2nsnc12)N1CCN(C(=O)c2ccco2)CC1
inactive: growth inhibition [1] -2.63% | growth inhibition [2] -12.5% | viability increase [3] -4.22% | viability [4] 103% | viability [5] 102% | inhibition [6] 0.36% | RAM network inhibition [7] 1.07%

COc1ccc(-n2c(Cc3cccn3C)nnc2SCC(=O)NC2CCCC2)cc1
inactive: growth inhibition [1] -6.13% | growth inhibition [2] 5.99% | viability increase [3] 0.53% | viability [4] 94.1% | viability [5] 92.4% | inhibition [6] 0.835% | RAM network inhibition [7] 3.89%

CCOC(=O)C1Cn2c(nc3c(c2=O)C(C)(C)Cc2ccccc2-3)S1 (configuration not stated)
inactive: growth inhibition [1] -1.77% | growth inhibition [2] 2.82% | viability increase [3] 0.36% | viability [4] 90.2% | viability [5] 88.5% | inhibition [6] 3.48% | RAM network inhibition [7] 8.31%

COC(=O)c1[nH]c2cc(OC)ccc2c1NC(=O)c1ccc2c(c1)OCO2
inactive: growth inhibition [1] -9.79% | growth inhibition [2] -13.4% | viability increase [3] -3.43% | viability [4] 79.6% | viability [5] 81.2% | inhibition [6] 1.74% | RAM network inhibition [7] 1.04%

Cc1ccc(S(=O)(=O)N2CCN(C(=O)CN3CCCC3)C2)cc1
inactive: growth inhibition [1] -15.1% | growth inhibition [2] -11.2% | viability increase [3] -0.87% | viability [4] 92.4% | viability [5] 100% | inhibition [6] 1.62% | RAM network inhibition [7] 8.99%

Cc1ccc(NC(=O)C2C3C=CC4(CN(Cc5cccnc5)C(=O)C24)O3)cc1F (configuration not stated)
inactive: growth inhibition [1] -0.35% | growth inhibition [2] -0.595% | viability increase [3] -1.71% | viability [4] 96.7% | viability [5] 97.2% | inhibition [6] 0.345% | RAM network inhibition [7] 9.57%

CCOc1ccc(N=Cc2c(O)cc(C)oc2=O)cc1
inactive: growth inhibition [1] -1.27% | growth inhibition [2] 8.93% | viability increase [3] -2.82% | viability [4] 107% | viability [5] 101% | inhibition [6] 1.21% | RAM network inhibition [7] 1.99%

OCC1(C2=NOC(O)(C(F)(F)F)C2)CCCCC1 (configuration not stated)
inactive: growth inhibition [1] -7.57% | growth inhibition [2] -22.3% | viability increase [3] 1.19% | viability [4] 101% | viability [5] 101% | inhibition [6] 2.09% | RAM network inhibition [7] 3.18%

COc1ccc(-c2cc3ccccc3n2CC(O)CN2CCN(CCO)CC2)cc1 (configuration not stated)
inactive: growth inhibition [1] -6.33% | growth inhibition [2] -2.77% | viability increase [3] -3.91% | viability [4] 80.3% | viability [5] 86% | inhibition [6] 0.72% | RAM network inhibition [7] 4.23%

CC(=O)N1c2ccccc2C(=O)C1N1CCCCC1 (configuration not stated)
inactive: growth inhibition [1] -3.63% | growth inhibition [2] -9.52% | viability increase [3] -3.42% | viability [4] 93.1% | viability [5] 84.4% | inhibition [6] 0.985% | RAM network inhibition [7] -1.19%

Nc1cccc(C(=O)Nc2ccc(N)cc2Cl)c1
inactive: growth inhibition [1] -18.5% | growth inhibition [2] -7.93% | viability increase [3] -0.9% | viability [4] 103% | viability [5] 106% | inhibition [6] 2.42% | RAM network inhibition [7] 2.91%

COC(=O)c1ccccc1NC(=O)c1cc(C2CC2)on1
inactive: growth inhibition [1] -8.38% | growth inhibition [2] 4.01% | viability increase [3] -3.29% | viability [4] 91.5% | viability [5] 90.8% | inhibition [6] 1.4% | RAM network inhibition [7] 5.95%

Cc1ccc(-c2nn3c(C)nnc3s2)cc1NC(=O)c1ccco1
inactive: growth inhibition [1] 3.94% | growth inhibition [2] 25.2% | viability increase [3] -5.34% | viability [4] 113% | viability [5] 103% | inhibition [6] 2.53% | RAM network inhibition [7] 1.06%

O=C(NCc1cccs1)C1CCCN(S(=O)(=O)c2cccc3cccnc23)C1 (configuration not stated)
inactive: growth inhibition [1] 8.41% | growth inhibition [2] 2.37% | viability increase [3] -1.59% | viability [4] 94.8% | viability [5] 90.4% | inhibition [6] 1.41% | RAM network inhibition [7] 2.64%

COc1cc(C(=O)n2nc(C)cc2C)cc(OC)c1OC
inactive: growth inhibition [1] -9.3% | growth inhibition [2] -12.6% | viability increase [3] -0.4% | viability [4] 99.5% | viability [5] 98.9% | inhibition [6] 1.08% | RAM network inhibition [7] 2.67%

Cc1cccc(C)c1NC(=O)C1(NC(=O)c2cnccn2)CCCCC1
inactive: growth inhibition [1] -12.1% | growth inhibition [2] 0.045% | viability increase [3] -2.5% | viability [4] 98.4% | viability [5] 95.1% | inhibition [6] 1.21% | RAM network inhibition [7] 0.32%

CN(C)C(=O)CSc1nnc(-c2cccnc2)n1-c1ccccc1
inactive: growth inhibition [1] -5.85% | growth inhibition [2] -5.54% | viability increase [3] -0.98% | viability [4] 98.6% | viability [5] 95.1% | inhibition [6] 1.36% | RAM network inhibition [7] 2.91%

O=C(CCS(=O)(=O)c1cccs1)NC1CCCCCC1
inactive: growth inhibition [1] -2.95% | growth inhibition [2] -4.64% | viability increase [3] -0.19% | viability [4] 94.6% | viability [5] 92.7% | inhibition [6] 1.29% | RAM network inhibition [7] 5.23%

Cc1ccc2oc(=O)c3cnn(CC(=O)NCCCOC(C)C)c3c2c1
inactive: growth inhibition [1] -9.03% | growth inhibition [2] -7.34% | viability increase [3] -2.72% | viability [4] 106% | viability [5] 94.2% | inhibition [6] 1.87% | RAM network inhibition [7] 8.19%

CC(C)Cc1cc(C(=O)Nc2cc(Cl)ccc2Cl)no1
inactive: growth inhibition [1] -14.2% | growth inhibition [2] -0.125% | viability increase [3] -2.35% | viability [4] 104% | viability [5] 98% | inhibition [6] 3.71% | RAM network inhibition [7] 1.67%

COCCN(CCOC)Cc1c(O)ccc2c3c(c(=O)oc12)CCC3
inactive: growth inhibition [1] -1.66% | growth inhibition [2] 7.01% | viability increase [3] -1.42% | viability [4] 99.9% | viability [5] 102% | inhibition [6] -0.65% | RAM network inhibition [7] -0.97%

Cc1ccc(C)c(S(=O)(=O)Nc2ccc(O)cc2)c1
inactive: growth inhibition [1] -9.59% | growth inhibition [2] 11.7% | viability increase [3] -2.63% | viability [4] 101% | viability [5] 97% | inhibition [6] 1.44% | RAM network inhibition [7] 2.77%

Cn1c(=O)oc2cc(S(=O)(=O)N3CCCc4ccccc43)ccc21
inactive: growth inhibition [1] -5.55% | growth inhibition [2] -1.98% | viability increase [3] -5.94% | inhibition [6] 1.96% | RAM network inhibition [7] 3.9%
active: viability [4] 18.1% | viability [5] 23.5%

Cn1c(=O)oc2cc(S(=O)(=O)NCCN3CCN(c4ccccc4F)CC3)ccc21
inactive: growth inhibition [1] -14.7% | growth inhibition [2] 0.235% | viability increase [3] -2.88% | viability [4] 100% | viability [5] 88.8% | inhibition [6] 0.835% | RAM network inhibition [7] 1.48%

CC(=O)NCc1nc2ccccc2n1Cc1ccccc1C
inactive: growth inhibition [1] 2.5% | growth inhibition [2] -3.57% | viability increase [3] -2.27% | viability [4] 101% | viability [5] 95.7% | inhibition [6] 1.05% | RAM network inhibition [7] 2.57%

NC(=O)c1oc2ccccc2c1NC(=O)CCc1ccccc1
inactive: growth inhibition [1] 1.12% | growth inhibition [2] 2.84% | viability increase [3] -2.96% | viability [4] 96.8% | viability [5] 97.2% | inhibition [6] 0.36% | RAM network inhibition [7] 3.76%

CC1CCCN(C(c2ccccc2)c2sc3ncnn3c2O)C1 (configuration not stated)
inactive: growth inhibition [1] -7.14% | growth inhibition [2] -1.14% | viability increase [3] 3.23% | viability [4] 96.6% | viability [5] 84.8% | inhibition [6] 2.16% | RAM network inhibition [7] 4.56%

COc1cc(OC)cc(C(=O)Nn2cc(C(=O)N3CCN(C)CC3)c3ccccc3c2=O)c1
inactive: growth inhibition [1] -6.21% | growth inhibition [2] -7.65% | viability increase [3] -0.92% | viability [4] 105% | viability [5] 93.1% | inhibition [6] 1.17% | RAM network inhibition [7] 3.86%

COc1cccc(-c2nc(CS(=O)CC(=O)NC3CC3)c(C)o2)c1 (configuration not stated)
inactive: growth inhibition [1] 1.62% | growth inhibition [2] 14.2% | viability increase [3] -2.91% | viability [4] 101% | viability [5] 101% | inhibition [6] 0.52% | RAM network inhibition [7] 0.14%

Cc1ccc2c(c1)NC(=O)C(CC(=O)NCCCN1CCCCC1C)O2 (configuration not stated)
inactive: growth inhibition [1] 6.71% | growth inhibition [2] 8.33% | viability increase [3] -1.72% | viability [4] 101% | viability [5] 101% | inhibition [6] -0.48% | RAM network inhibition [7] 1.25%

O=C(CSc1nnc(-c2cccs2)o1)N1CCCCC1
inactive: growth inhibition [1] -2.25% | growth inhibition [2] 11.9% | viability increase [3] 2.11% | viability [4] 104% | viability [5] 115% | inhibition [6] 1.31% | RAM network inhibition [7] 1.38%

COc1ccc(-c2nnc3ccc(SCC(=O)N4CCOCC4)nn23)cc1
inactive: growth inhibition [1] 3.68% | growth inhibition [2] 30.1% | viability increase [3] -2.73% | viability [4] 99.6% | viability [5] 105% | inhibition [6] 0.96% | RAM network inhibition [7] 0.73%

COc1ccc(-c2noc(-c3ccccc3F)n2)cc1
inactive: growth inhibition [1] -9.92% | growth inhibition [2] -12% | viability increase [3] -3.21% | viability [4] 86.6% | viability [5] 83.1% | inhibition [6] 0.965% | RAM network inhibition [7] 4.28%

CCCC(=O)NC(C)c1nc2ccccc2n1CC (configuration not stated)
inactive: growth inhibition [1] -0.24% | growth inhibition [2] 4.37% | viability increase [3] 0.02% | viability [4] 97% | viability [5] 94.4% | inhibition [6] 0.97% | RAM network inhibition [7] 2.35%
